Screening results (PubChem)
In the library only some 2% were active in any assay of this set; here they are far more common.
core dimer inh: blocks dimerization of HCV core protein; inhibition, % at 5 µM; AID 1899; actives 0.33% (n = 300,000); TR-FRET GST/Flag-core106 dimerization, 1536-well;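 active = inhibition above the mean of all tested compounds plus 3 SD, set per screening campaign, cut at about 45% in these data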
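System – GST-tagged and Flag-tagged HCV core protein residues 1-106 · Repeats – one well for each compound · Technique – TR-FRET 671 and 617 nm emission · Doses – one concentration, 5 µM, in 0.5% DMSO · Times – 4 h, 22.5 °C incubation · Also added – Eu donor and XL665 acceptor anti-tag antibodies · Measure – percent inhibition of core106 dimerization signal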
DNA FID counter: displaces DNA intercalator in HCV helicase counter-screen; DNA fluorescent intercalator displacement, fluorescence; AID 1845; inhibition, % at 7.9 µM; actives 0.17% (n = 290,000); in the data active = inhibition above about 37%;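 also: 0% = vehicle and 100% = reference compound; higher means more ethidium bromide displaced from hairpin DNA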
eIF4H inh: inhibitors of RNA binding by human eIF4H. Q15056. eIF4H fluorescence polarization binding assay. inhibition, % at 35 µM. actives 0.94% (n = 290,000). AID 2012;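 also: calls also rest on retests at 20 µM and on dose response follow-up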
PABP FP inh: PABP-poly(A) binding inhibition; actives 1% (n = 290,000); PABP-poly(A) RNA binding, fluorescence polarization; inhibition, % at 35 µM; AID 2014;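 also: calls also rest on retests at 20 µM and on dose response follow-up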
Target sequence (P11940 whole entry, looked up): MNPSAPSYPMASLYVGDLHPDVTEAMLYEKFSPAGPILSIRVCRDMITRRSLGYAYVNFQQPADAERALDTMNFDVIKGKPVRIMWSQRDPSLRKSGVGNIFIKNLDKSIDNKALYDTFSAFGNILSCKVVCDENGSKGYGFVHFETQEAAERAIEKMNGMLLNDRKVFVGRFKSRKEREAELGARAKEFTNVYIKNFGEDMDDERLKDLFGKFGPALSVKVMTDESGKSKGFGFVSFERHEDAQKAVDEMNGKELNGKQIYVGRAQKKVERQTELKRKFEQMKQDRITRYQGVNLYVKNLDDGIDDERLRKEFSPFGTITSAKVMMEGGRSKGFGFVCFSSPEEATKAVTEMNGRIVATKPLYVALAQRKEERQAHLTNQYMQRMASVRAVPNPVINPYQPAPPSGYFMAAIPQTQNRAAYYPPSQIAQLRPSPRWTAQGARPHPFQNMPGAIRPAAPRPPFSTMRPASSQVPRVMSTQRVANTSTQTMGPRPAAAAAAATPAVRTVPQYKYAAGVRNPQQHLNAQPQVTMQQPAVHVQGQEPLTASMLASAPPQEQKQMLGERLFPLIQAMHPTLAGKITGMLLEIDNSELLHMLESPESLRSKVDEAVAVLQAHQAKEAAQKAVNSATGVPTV
PABP1 MLLE inh: blocks PAM2 peptide binding to the PABP1 MLLE domain | actives 0.36% (n = 360,000) | GST-MLLE / FITC-PAM2 fluorescence polarization | inhibition, % at 20 µM | AID 588489; in the data active = inhibition above about 35%, passing the limit was not always enough;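 also: plate controls were DMSO wells with GST-MLLE for no effect and wells lacking GST-MLLE protein for full effect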
HCV NS3 hel inh: HCV NS3 helicase inhibition; actives 0.56% (n = 290,000); inhibition, % at 10.9 µM; NS3 helicase DNA unwinding, Cy5 molecular beacon fluorescence;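 active = inhibition above the mean of all tested compounds plus 3 SD, set per campaign, cut at about 35% in these data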;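 also: 0% = DMSO wells and 100% = thioflavine S control wells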
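System: NS3 helicase fragment of HCV / Schedule: 1 h at 25 °C / Control set: DMSO alone as 0% and 110 µM thioflavine S as 100% / Reagent: Cy5/quencher beacon DNA duplex and ATP to start / Technique: Cy5 fluorescence / Replication: singlicate / Evaluation: % inhibition of end-to-start signal ratio versus controls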
* = called active by the depositor; ? = inconclusive; . = no result shown; + = active, no number. Unless noted, no rule for the calls is given here.

SMILES | core dimer inh | DNA FID counter | eIF4H inh | PABP FP inh | PABP1 MLLE inh | HCV NS3 hel inh
Cc1cc(C)cc(C(O)c2ncc(-c3ccccc3)[nH]2)c1 (stereo unspecified) | . | . | . | . | -13.0 | .
Cc1ccccc1N=Cc1cc2c(cc1[N+](=O)[O-])OCO2 | -0.9 | -1.7 | 96.0 | 3.0* | 15.1 | 16.1
Cc1c(Cl)ccc2c1NC(=O)[C@]21[C@@H]2C(=O)N(Cc3ccccc3)C(=O)[C@@H]2[C@@H]2CCCN21 | 33.9 | -31.5 | -0.5 | 7.0 | -28.1 | -6.9
O=C(O)c1cc(-c2ccc(/C=C3\NC(=O)N(c4ccccc4)C3=O)o2)ccc1Cl | -2.8 | -13.9 | 41.0 | 35.0 | -3.5 | 17.4
O=C(NNC1CC(=O)N(c2ccccc2)C1=O)c1ccco1 (stereo unspecified) | 0.9 | -5.8 | -6.6 | 7.3 | -3.3 | -7.2
O=Cc1c(N2CCN(CCO)CC2)nc2ccccn2c1=O | 0.7 | -1.7 | ? | ? | 47.1* | 2.4
CCCOc1ccc(Cc2nn3c(=O)/c(=C/c4ccco4)sc3nc2=O)cc1 | 3.2 | -28.4 | 84.5* | 22.6* | 2.0 | 33.5
O=C(O)CN=CC1=C(O)CC(c2ccccc2)CC1=O (stereo unspecified) | -13.1 | -3.1 | -0.4 | 9.3 | -0.7 | 8.1
CC(C)(C)C(=O)COC(=O)c1c2c(nc3ccccc13)CCC2 | 54.0* | -28.1 | 45.7 | -4.0 | 3.0 | 25.9
O=C(O)CCCN1C(=O)C(=O)/C(=C(/O)c2ccc(Cl)cc2)C1c1ccccc1 (stereo unspecified) | -0.4 | -9.2 | -2.2 | 6.6 | 51.2* | -25.1
CC(C)C1Cc2c(sc3ncnc(NN)c23)CO1 (stereo unspecified) | 8.6 | -7.3 | -5.3 | -11.8 | -15.7 | 2.7
COc1ccc(Nc2ccnc3ccccc23)cc1 | -4.1 | 3.6 | -3.2 | -16.6 | -7.2 | -4.8
COc1c(F)c(F)c(C(=O)Nc2ccccc2N2CCN(C(C)=O)CC2)c(F)c1F | 47.3* | -13.8 | -5.1 | 0.2 | 2.6 | 1.2
CC(C)(C)OC(=O)C(Cc1ccc(OC(C)(C)C)cc1)NC(=O)CNC(=O)CNC(=O)OCc1ccccc1 (stereo unspecified) | 2.4 | -44.1 | + | 115.3 | 10.8 | -26.8
CCOc1ccc(Oc2c(/C=N/NC(N)=O)c(C)nn2-c2ccccc2)cc1 | -0.1 | -27.6 | -4.1 | -8.2 | -0.1 | -8.6
Cc1ccc2nc(-c3cccnc3)c(NC3CCCCC3)n2c1 | -10.2 | 0.1 | 17.4 | 0.7 | 46.1* | -12.0
Cc1ccc(C)c(C(O)c2ncc(-c3cccc(C(F)(F)F)c3)[nH]2)c1 (stereo unspecified) | . | . | . | . | 6.1 | .
CCC(C)c1ccccc1NC(=O)c1cccc(-n2cnnn2)c1 (stereo unspecified) | . | . | . | . | -87.7 | .
C[C@@H]1CN([C@H](C)CO)S(=O)(=O)c2ccc(C#CCN(C)C)cc2O[C@@H]1CN(C)Cc1ccccc1F | . | . | . | . | -0.5 | .
O=S(=O)(c1ccc(NC(=S)N/N=C/c2c3ccccc3cc3ccccc23)cc1)N1CCOCC1 | 55.9* | -4.3 | 10.9 | 18.4 | -41.5 | -0.6
O=c1oc(/C=C/c2ccco2)nc2sc3c(c12)CCC3 | -5.3 | -1.1 | 73.4* | 81.1* | 3.8 | 23.5
Cc1cc2cc(CNC(=O)Cc3ccc([N+](=O)[O-])cc3)ccc2n1C | 3.9 | 1.0 | 47.3 | 16.0 | 40.3* | -14.7
CCN(CC)CCN(C(=O)c1cc2ccccc2cc1OC)c1nc2ccc(OC)cc2s1 | -5.8 | 43.9* | -10.7 | -3.6 | 9.8 | -89.7
Cc1cccc(NC(=O)Nc2nnc([C@@H]3C[C@H](O)[C@@H](CO)O3)s2)c1 | . | . | . | . | -0.8 | .
O=C(c1ccc(NC(=O)C(c2ccccc2)c2ccccc2)cc1)c1ccc(C(=O)O)c(C(=O)O)c1 | 11.5 | -30.8 | 78.3* | 61.0* | 12.8 | 25.1
SMILES | core dimer inh | DNA FID counter | eIF4H inh | PABP FP inh | PABP1 MLLE inh | HCV NS3 hel inh
CC(=O)[C@H]1[C@@H]2C(=O)N(c3cccc(Cl)c3)C(=O)[C@@H]2[C@H]2c3ccccc3C=CN21 | 58.4* | -10.1 | 62.0 | 55.5* | 23.0 | 16.6
CN(C)C(=O)c1ccc(NC(=O)c2cc(-c3ccco3)nc3ccccc23)cc1 | . | -49.5 | 76.8* | 40.1* | 1.6 | 13.6
Cc1ccc(S(=O)(=O)N2[C@@H](c3ccc(C(C)(C)C)cc3)C(C(=O)O)=CC[C@H]2c2ccc(C(C)C)cc2)cc1 | . | . | . | . | 2.0 | .
Cc1cccc(N=C2NC(=O)/C(=C/c3cccn3C)S2)c1C | 0.9 | -30.9 | 5.8 | -11.4 | -61.6 | 18.1
Cc1ccc(S(=O)(=O)N2Cc3ccccc3CC2C(=O)Nc2ccc3c(c2)OCO3)cc1 (stereo unspecified) | 53.7* | -11.0 | 57.7 | 32.3 | -9.9 | -1.4
Cc1ccc(C2=NN=C(NC(=O)CSc3nnc4c5ccccc5n(C)c4n3)SC2)cc1 | 14.8 | -21.2 | -3.0 | -2.0 | 26.3 | 52.6*
Cc1nnc(N2C(=O)C(=O)/C(=C(/O)c3ccc4c(c3)OCCO4)C2c2ccc([N+](=O)[O-])cc2)s1 (stereo unspecified) | 48.1* | -30.4 | -8.1 | 4.8 | -20.5 | 23.9
CCOc1ccc(/C=C/c2[nH]c(=O)[nH]c(=O)c2[N+](=O)[O-])cc1 | 6.0 | -17.7 | 5.0 | 36.3 | -4.2 | 35.2
Cc1nc(-n2[nH]c3c(c2=O)CCCC3)[nH]c(=O)c1Cc1ccccc1 | -1.6 | -19.9 | ? | 104.4* | -96.5 | 29.8
CN1C(=O)c2ccc(N(C)C)cc2C1=O | -5.9 | 7.3 | 24.7 | 11.0 | 0.0 | 10.3
CC1(C(=O)NS(=O)(=O)c2ccccc2Cl)CCN1C(=O)CCC1CCCC1 (stereo unspecified) | . | . | . | . | -3.9 | .
CSc1nc(=S)c2[nH]c(=S)[nH]c2[nH]1 | . | -6.4 | 92.3* | 58.7* | 34.9 | 5.1
COc1ccc(CNC(=O)CCS(=O)(=O)c2ccc3nc(C)sc3c2)cc1 | . | . | . | . | -1.4 | .
O=C(N/N=C/C=C/c1ccco1)c1cccnc1 | -2.4 | -3.5 | 64.3* | 56.4* | 27.4 | 3.0
CC(=O)C1=C(O)C(=O)N(c2ccc(O)cc2)C1c1cccc(F)c1 (stereo unspecified) | -3.2 | 1.3 | -0.6 | 7.3 | 0.7 | -3.2
CCCCc1ccc(N/C(N)=N/c2nc(C)cc(C)n2)cc1 | 6.3 | 15.9 | 1.5 | 19.1 | 8.4 | -57.7
COc1cccc(NC(=O)c2cnc(NS(=O)(=O)c3ccccc3)nc2)c1 | . | . | . | . | -23.6 | .
CNC(=O)C[C@H]1C(=O)N(CCc2ccccc2)C[C@@H]1c1ccc(OC)cc1 | . | . | . | . | -5.7 | .
O=C1Nc2ccccc2SC1=Cc1ccccc1 | . | . | . | . | 31.8 | .
CSc1nc(SCCO)c2sc3nc(-c4ccco4)c4c(c3c2n1)CC(C)(C)OC4 | . | -14.1 | 44.2 | 58.8* | -13.4 | 31.3
CCCCC(O)(CCN1CCOCC1)c1ccc(Cl)cc1 (stereo unspecified) | 0.0 | 49.2* | 7.9 | -0.9 | 1.9 | 5.8
Cc1cc(C(=O)COC(=O)c2ccc(Br)o2)c(C)n1Cc1ccco1 | -0.8 | -14.2 | 4.7 | -13.1 | . | 1.2
CN(C)CCN(C)C1CN(Cc2ccc([N+](=O)[O-])cc2)S(=O)(=O)C1 (stereo unspecified) | . | . | . | . | 9.9 | .
